From ChEMBL document CHEMBL1124570, “2-[[(4-Amino-2-pyridyl)methyl]sulfinyl]benzimidazole H+/K+-ATPase inhibitors. The relationship between pyridine basicity, stability, and activity” (J Med Chem, 1989)
Converted amounts (≈) assume the structure as drawn.

Columns and labels:
[1] = Dissociation constant at 37 degree Centigrade; type: physicochemical
Canis familiaris [2] = assay: Percent inhibition of histamine-stimulated gastric acid secretion in Heidenhain pouch dog after intraduodenal administration of compound (1 umol/kg); type: functional, Canis lupus familiaris, Stomach
How it was run: (§1)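 Heidenhain pouch dog with i.v. histamine at 0.5 μmol/(kg·h). Juice is collected every 15 min and acid output is found by titration to pH 7.4. Compound is given intraduodenally via a chronic duodenal cannula at submaximal plateau. Value is peak inhibition or mean plateau inhibition over 1 to 2½ h, mean of n = 4 dogs ± SEM.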

[3] = Half-life at pH 1.0; type: ADME; settings: buffer
How it was run: (§2)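 Stability at ambient temperature (20 °C) in acetonitrile/phosphate buffer (1:3) adjusted to the stated pH. Initial compound concentration is 1 × 10⁻³ to 3 × 10⁻⁴ M. Loss is followed by reverse-phase C18 HPLC with UV detection at 280 nm. t1/2 comes from linear regression of ln(concentration) vs time (h).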

Rattus norvegicus [4] = assay: Inhibition of histamine-stimulated gastric acid secretion in lumen perfused anesthetized rat after intraduodenal administration; type: functional; settings: Stomach
How it was run: (§3)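 Anaesthetized rat with stomach lumen perfusion. Effluent H⁺ activity is monitored continuously with a microflow glass electrode. Secretion is driven by i.v. histamine infusion at 0.25 μmol/(kg·min). Inhibitor is given i.v. or i.d. once a submaximal plateau is reached. % inhibition compares peak inhibition with the pre-dose plateau. ED50 uses three dose levels, three animals per dose.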

Rattus norvegicus [5] = assay: Inhibition of histamine-stimulated gastric acid secretion in lumen perfused anesthetized rat after intravenous administration; type: functional; settings: Stomach; how it was run: as §3
[6] = Half-life at pH 7.4; type: ADME; settings: buffer; how it was run: as §2
Rattus norvegicus [7] = assay: Inhibition of histamine-stimulated gastric acid secretion in lumen perfused anesthetized rat after intravenous administration; Poor solubility; type: functional, organism-based; settings: Stomach; how it was run: as §3
Canis familiaris [8] = assay: Inhibition of histamine-stimulated gastric acid secretion in conscious Heidenhain pouch dog after intravenous administration; type: functional; settings: Canis lupus familiaris, Stomach
How it was run: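 Conscious dog with a Heidenhain pouch made 1-3 years earlier. Acid secretion is stimulated by i.v. histamine at 0.5 μmol/(kg·h). Juice is collected by gravity every 15 min and titrated to pH 7.4 with 0.1 N NaOH. Inhibitor is given i.v. at submaximal plateau. % inhibition compares the peak-inhibition sample with the pre-dose sample. ED50 uses three doses × three dogs, with 95% confidence limits (n = 9).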

[9] = Partition coefficient at 37 degrees Celsius at pH 7.4; type: physicochemical; settings: octanol/water
[10] = Dissociation constant at 37 degrees Centigrade; type: physicochemical
Rattus norvegicus [11] = assay: Inhibition of histamine-stimulated gastric acid secretion in lumen perfused anesthetized rat after intravenous administration of 1 umol/kg; type: functional; settings: Stomach; how it was run: as §3
[12] = Partition coefficient at 37 degree Celsius at pH 7.4; type: physicochemical; settings: octanol/water
Canis familiaris [13] = assay: Percent inhibition of histamine-stimulated gastric acid secretion in Heidenhain pouch dog after intraduodenal administration of compound (2 umol/kg); type: functional, Canis lupus familiaris, Stomach; how it was run: as §1
[14] = Solubility in water at pH 10
Rattus norvegicus [15] = assay: Inhibition of histamine-stimulated gastric acid secretion in lumen perfused anesthetized rat after intravenous administration of 1 umol/kg.; type: functional; settings: Stomach; how it was run: as §3

Row | Structure (SMILES) | pKa [1] | ED50 (Rattus norvegicus [4]) [µmol/kg] | half-life [6] [h] | ED50 (Canis familiaris [8]) [µmol/kg] | further results
1 | COc1ccc2[nH]c([S+]([O-])Cc3ncc(C)c(N(C)C)c3Cl)nc2c1 (stereo not given) | 5.92 | 1.48 | 432 |  | Inhibition (Canis familiaris [2]): 67%; half-life [3]: 1 min; ED50 (Rattus norvegicus [5]): 0.34 µmol/kg
2 | COc1ccc2[nH]c([S+]([O-])Cc3nccc(N4CCCC4)c3Cl)nc2c1 (stereo not given) | 7.58 |  | 36 |  | ED50 (Rattus norvegicus [7]): Poor solubility
3 | COc1ccc2[nH]c([S+]([O-])Cc3ncc(C)c(N4CCCCC4)c3Cl)nc2c1 (stereo not given) |  | 2.51 | 444 |  | 
4 | COc1ccc2[nH]c([S+]([O-])Cc3ncc(C)c(OC)c3C)nc2c1 (stereo not given) [OMEPRAZOLE] |  |  | 456 | 0.2 | Inhibition (Canis familiaris [2]): 53%; half-life [3]: 2 min; logD [9]: 2.18; pKa [10]: 6.29
5 | COc1ccc2[nH]c([S+]([O-])Cc3cc(N4CCCC4)c(Br)cn3)nc2c1 (stereo not given) | 6.92 |  | 49 |  | 
6 | COc1ccc2[nH]c([S+]([O-])Cc3nccc(N(C)C)c3F)nc2c1 (stereo not given) | 7.12 |  | 11 |  | 
7 | COc1ccc2[nH]c([S+]([O-])Cc3ncc(C)c(N4CCCC4)c3Cl)nc2c1 (stereo not given) |  |  | 60 | 0.57 | 
8 | COc1ccc2[nH]c([S+]([O-])Cc3nccc(N4CCCCC4)c3Cl)nc2c1 (stereo not given) | 5.95 | 7.72 | 175 | 1.16 | 
9 | COc1ccc2[nH]c([S+]([O-])Cc3nccc(N4CCOCC4)c3F)nc2c1 (stereo not given) | 5.89 | 3.2 | 144 |  | 
10 | COc1ccc2[nH]c([S+]([O-])Cc3nccc(N(C)C)c3Cl)nc2c1 (stereo not given) |  | 0.38 | 17 | 0.26 | ED50 (Rattus norvegicus [5]): 0.44 µmol/kg
11 | COc1ccc2[nH]c([S+]([O-])Cc3cc(N(C)C)c(Cl)cn3)nc2c1 (stereo not given) |  |  | 96 | 0.77 | ED50 (Rattus norvegicus [5]): 1.32 µmol/kg
12 | COc1ccc2[nH]c([S+]([O-])Cc3ncc(C)c(N4CCOCC4)c3Cl)nc2c1 (stereo not given) | 5.32 |  | > 3000 |  | 
13 | COc1ccc2[nH]c([S+]([O-])Cc3cc(N4CCOCC4)c(Br)cn3)nc2c1 (stereo not given) |  |  |  |  | inhibition in vivo at 1 µmol/kg (Rattus norvegicus [11]): 14%
14 | COc1ccc2[nH]c([S+]([O-])Cc3cc(N4CCOCC4)c(F)cn3)nc2c1 (stereo not given) | 5.72 | 0.65 | 418 | 5.07 | 
15 | COc1ccc2[nH]c([S+]([O-])Cc3nccc(N4CCCCC4)c3Br)nc2c1 (stereo not given) |  |  | 300 |  | ED50 (Rattus norvegicus [5]): 0.85 µmol/kg
16 | COc1ccc2[nH]c([S+]([O-])Cc3nccc(N4CCOCC4)c3Cl)nc2c1 (stereo not given) | 5.28 | 1.14 | 1300 | 1.01 | logD [12]: 1.81; half-life [3]: 1 min; Inhibition (Canis familiaris [13]): 48%; solubility [14]: 15 mg/mL (≈ 36.9 mM)
17 | COc1ccc2[nH]c([S+]([O-])Cc3cc(N4CCCCC4)c(Br)cn3)nc2c1 (stereo not given) | 5.4 | 1.05 | 864 | 2.94 | 
18 | COc1ccc2[nH]c([S+]([O-])Cc3cc(N(C)C)c(Br)cn3)nc2c1 (stereo not given) | 5.8 | 1.75 | 101 |  | ED50 (Rattus norvegicus [5]): 0.26 µmol/kg
19 | COc1ccc2[nH]c([S+]([O-])Cc3cc(N(C)C)c(F)cn3)nc2c1 (stereo not given) | 6.96 |  | 26 |  | inhibition in vivo at 1 µmol/kg (Rattus norvegicus [15]): 37%
